ChEMBL document CHEMBL5149989, “Interplay among Conformation, Intramolecular Hydrogen Bonds, and Chameleonicity in the Membrane Permeability and Cyclophilin A Binding of Macrocyclic Peptide Cyclosporin O Derivatives” (J Med Chem, 2021)
Non-standard residues stand in square brackets, D forms with d. Residues, ends and D or L forms follow the SMILES beside them. NMeL = CN[C@@H](CC(C)C)C(=O)O; NMeV = CN[C@H](C(=O)O)C(C)C; Nva = CCC[C@H](N)C(=O)O; Sar = CNCC(=O)O

Tests used:
[1] = Permeability in PBS buffer measured after 18 hrs by PAMPA based LC-MS analysis; format: ADME; conditions: read-out: permeability
[2] = Effective permeability in PBS buffer assessed as mass retention measured after 18 hrs by PAMPA based LC-MS analysis; format: ADME
[3] = Permeability across apical to basal side in human Caco-2 cells measured at 0.5 to 2 hrs by LC-MS analysis; format: ADME, cell-based; conditions: time 0.5-2 hrs; for Papp A→B: read-out: permeability
[4] = Permeability across apical to basal side in human Caco-2 cells assessed as drug recovery measured at 0.5 to 2 hrs by LC-MS analysis relative to control; format: ADME, cell-based; conditions: time 0.5-2 hrs, read-out: Drug recovery
[5] = Permeability across basal to apical side in human Caco-2 cells measured at 0.5 to 2 hrs by LC-MS analysis; format: ADME, cell-based; conditions: time 0.5-2 hrs, read-out: permeability
[6] = Permeability across basal to apical side in human Caco-2 cells assessed as drug recovery measured at 0.5 to 2 hrs by LC-MS analysis relative to control; format: ADME, cell-based; conditions: time 0.5-2 hrs, read-out: Drug recovery
[7] = Permeability across apical to basal side in human Caco-2 cells preincubated with verapamil for 30 mins followed by compound addition measured at 0.5 to 2 hrs by LC-MS analysis; format: ADME, cell-based; conditions: Caco-2, with verapamil (concentration not stated), time 0.5-2 hrs, read-out: permeability
[8] = Permeability across apical to basal side in human Caco-2 cells assessed as drug recovery preincubated with verapamil for 30 mins followed by compound addition measured at 0.5 to 2 hrs by LC-MS analysis relative to control; format: ADME, cell-based; conditions: for recovery: Caco-2, with verapamil (concentration not stated), time 1-2.5 hrs, read-out: Drug recovery
[9] = target: Peptidyl-prolyl cis-trans isomerase A (Homo sapiens, UniProt P62937); experiment: Binding affinity to CypA (unknown origin) assessed as inhibition constant by isomer specific proteolysis assay
Peptidyl-prolyl cis-trans isomerase A, sequence (P62937 whole entry): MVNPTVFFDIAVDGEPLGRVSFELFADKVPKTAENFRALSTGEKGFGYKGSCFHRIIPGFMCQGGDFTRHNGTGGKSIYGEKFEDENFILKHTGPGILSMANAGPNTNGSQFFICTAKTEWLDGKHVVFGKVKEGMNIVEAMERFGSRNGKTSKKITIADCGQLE

[10] = Tmax in ICR mouse at 20 mg/kg, po measured after 0.25 to 24 hrs by LC-MS/MS analysis; format: ADME, organism-based; conditions: in vivo, time 0.25-24 hrs
[11] = AUCinfinity in ICR mouse at 20 mg/kg, po measured after 0.25 to 24 hrs by LC-MS/MS analysis; format: ADME, organism-based; parameters: dose 20 mg/kg, time upper 24 hrs, time lower 0.25 hrs, route po; conditions: in vivo
[12] = Cmax in ICR mouse at 20 mg/kg, po measured after 0.25 to 24 hrs by LC-MS/MS analysis; format: ADME, organism-based; parameters: time upper 24 hrs, time lower 0.25 hrs, dose 20 mg/kg, route po; conditions: in vivo
[13] = Clearance in ICR mouse at 20 mg/kg, po measured after 0.25 to 24 hrs by LC-MS/MS analysis; format: ADME, organism-based; conditions: in vivo, time 0.25-24 hrs
Outline: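 Male ICR mice (9 weeks, 33−37 g) given 20 mg/kg (10 mL/kg) by oral gavage. Plasma obtained by centrifugation at 4 °C, protein-precipitated with 4 volumes acetonitrile, and analysed by LC-MS/MS.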

[14] = Apparent volume of distribution in ICR mouse at 20 mg/kg, po measured after 0.25 to 24 hrs by LC-MS/MS analysis; format: ADME, organism-based; conditions: in vivo, time 0.25-24 hrs
[15] = Half life in ICR mouse at 20 mg/kg, po measured after 0.25 to 24 hrs by LC-MS/MS analysis; format: ADME, organism-based; conditions: in vivo, time 0.25-24 hrs
[16] = Oral bioavailability in ICR mouse at 20 mg/kg measured after 0.25 to 24 hrs by LC-MS/MS analysis; format: ADME, organism-based; conditions: in vivo, time 0.25-24 hrs
Outline: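 Male ICR mice received 5 mg/kg iv via tail vein or 20 mg/kg po by gavage. Plasma was sampled serially up to 24 h via the saphenous vein, acetonitrile-precipitated and quantified by LC-MS/MS. F was derived from the po and iv AUC∞ values.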

[17] = Ratio of drug level in brain to plasma in ICR mouse plasma at 1 uM preincubated for 10 mins followed by compound addition measured after 60 mins by LC-MS/MS analysis; format: ADME, cell-free; conditions: read-out: BPR
[18] = Potency index, ratio of cyclosporin A BPR to test compound BPR for drug level in ICR mouse at 1 uM; format: ADME; conditions: in vivo
[19] = Half life in ICR mouse at 5 mg/kg, iv measured after 0.08 to 24 hrs by LC-MS/MS analysis; conditions: in vivo
[20] = AUCinfinity in ICR mouse at 5 mg/kg, iv measured after 0.08 to 24 hrs by LC-MS/MS analysis; conditions: in vivo
[21] = Volume of distribution at steady state in ICR mouse at 5 mg/kg, iv measured after 0.08 to 24 hrs by LC-MS/MS analysis; conditions: in vivo, read-out: Vdss

SMILES	Papp at 18 h [1] [×10⁻⁶ cm/s]	Activity [2] [%]	Papp A→B [3] [×10⁻⁶ cm/s]	recovery [4] [%]	Papp B→A [5] [×10⁻⁶ cm/s]	recovery [6] [%]	Papp A→B [7] [×10⁻⁶ cm/s]	recovery [8] [%]	Ki [9] [µM]	further results
CCC[C@@H]1NC(=O)[C@H](CC(C)C)N(C)C(=O)[C@H](CC(C)C)N(C)C(=O)[C@H](CC(C)C)N(C)C(=O)[C@H](CC(C)C)N(C)C(=O)[C@@H](C)NC(=O)[C@H](C)NC(=O)[C@H](CC(C)C)N(C)C(=O)[C@H](C(C)C)NC(=O)[C@H](CC(C)C)N(C)C(=O)CN(C)C1=O	0.06	74	0.07	66	0.61	65	0.34	107	> 20	
CCC[C@@H]1NC(=O)[C@H](CC(C)C)N(C)C(=O)[C@H](C(C)C)N(C)C(=O)[C@H](CC(C)C)N(C)C(=O)[C@H](CC(C)C)N(C)C(=O)[C@@H](C)NC(=O)[C@H](CCC(N)=O)NC(=O)[C@H](CC(C)C)N(C)C(=O)[C@H](C(C)C)NC(=O)[C@H](CC(C)C)N(C)C(=O)CN(C)C1=O	< 0.004	60	0.05	76	5.17	88	0.07	112	3	
CCC[C@@H]1NC(=O)[C@H](CC(C)C)N(C)C(=O)[C@H](C(C)C)N(C)C(=O)[C@H](CC(C)C)N(C)C(=O)[C@H](CC(C)C)N(C)C(=O)[C@@H](C)NC(=O)[C@H](C)NC(=O)[C@H](CC(C)C)N(C)C(=O)[C@H](C(C)C)NC(=O)[C@H](CC(C)C)N(C)C(=O)CN(C)C1=O (cyclo(A[dA][NMeL][NMeL][NMeV][NMeL][Nva][Sar][NMeL]V[NMeL]))	0.29	84		82	2.88	82	0.69		2.3	permeability [3]: 0.29 10^-6 cm/s; Drug recovery ([8]; caco-2, time 1-2.5 hrs): 123%; Tmax [10]: 0.8 h; AUC [11]: 4080 ng·h/mL; Cmax [12]: 1600 ng/mL; CL/F [13]: 82 mL/min/kg; Vz [14]: 22.2 L/kg; half-life [15]: 3.1 h; F [16]: 12%; Kp at 1 h, 1 µM [17]: 0.62; Ratio [18]: 5; half-life [19]: 4.8 h; AUC [20]: 8500 ng·h/mL; Vd [21]: 4 L/kg
CCC[C@@H]1NC(=O)[C@H](CC(C)C)N(C)C(=O)[C@H](CC(C)C)N(C)C(=O)[C@H](CC(C)C)N(C)C(=O)[C@H](CC(C)C)N(C)C(=O)[C@@H](C)NC(=O)[C@H](CCC(N)=O)NC(=O)[C@H](CC(C)C)N(C)C(=O)[C@H](C(C)C)NC(=O)[C@H](CC(C)C)N(C)C(=O)CN(C)C1=O (cyclo([NMeL][NMeL][NMeL][NMeL][Nva][Sar][NMeL]V[NMeL]Q[dA]))	< 0.009	75	0.12	89	8.6	87	0.18	110	> 20	
CC(C)NCC(O)COc1ccc(CC(N)=O)cc1 (configuration not stated) [ATENOLOL]				88		85		78		
CC(C)NCC(O)COc1cccc2ccccc12 (configuration not stated) [PROPRANOLOL]			20							
